Measured values published in ChEMBL document CHEMBL5678805, “Intermittent administration of MEK inhibitor GDC-0973 plus PI3K inhibitor GDC-0941 triggers robust apoptosis and tumor growth inhibition” (Cancer Res, 2012).
Active and inactive are the calls of the source. The calls are words filed in the database; no cut-off is given here.

Legend:
[1] = system: NCI-H2122; assay: Antitumor activity against human NCI-H2122 cells xenografted in mouse assessed as tumor growth inhibition at 15 mg/kg, po administered every third day for 21 days in presence of 4-(2-(1H-indazol-4-yl)-6-((4-(methylsulfonyl)piperazin-1-yl)methyl)thieno[3,2-d]pyrimidin-4-yl)morpholine; format: functional; settings: NCI-H2122, 504 h, time 21 day, read-out: TGI
How it was run: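 Dosing was oral, every third day (Q3D) across 21 days, with single agents or the MEK plus PI3K combination in NCI-H2122 xenograft mice. Tumor volume was calculated as (L×W×W)/2 from caliper measurements. %TGI was derived from fitted-curve AUC per day relative to vehicle, with body weight monitored.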

[2] = system: A2058; assay: Antitumor activity against human A2058 cells harboring BRAF V600E/PTEN deletion mutant xenografted in mouse assessed as increase in Bims level at 15 mg/kg, po administered every third day for 21 days and measured after 8 hrs post dose by Western blot analysis; format: functional, organism-based; settings: time 512.0 hrs
[3] = system: A549; assay: Antitumor activity against human A549 cells harboring KRAS G12S/LKB1Q37/SMARCA4 Q729/CDKN2A mutant xenografted in mouse assessed as tumor growth inhibition at 10 mg/kg, po; format: functional; settings: read-out: TGI
How it was run: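 Single-agent dose ranging in human tumor xenograft mice at 2.5, 5 or 10 mg/kg oral. Tumor volume was measured by caliper as (L×W×W)/2. %TGI = 100×[1 − AUC(treatment/d)/AUC(vehicle/d)] from the fitted growth curve per dose group, relative to vehicle.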

[4] = target: Casein kinase 2 (Homo sapiens, UniProt P67870+P68400+P19784+Q8NEV1); assay: Inhibition of CK2 (unknown origin); format: protein assay
[5] = target: Calcium/calmodulin-dependent protein kinase type 1 (Homo sapiens, UniProt Q14012); assay: Inhibition of CaMK1 (unknown origin)
[6] = target: Tyrosine-protein kinase Fes/Fps (Homo sapiens, UniProt P07332); assay: Inhibition of Fes (unknown origin)
[7] = system: A2058; assay: Antitumor activity against human A2058 cells harboring BRAF V600E/PTEN deletion mutant xenografted in mouse assessed as decrease in cyclin D1 level at 15 mg/kg, po administered every third day for 21 days and measured after 72 hrs post dose in presence of 4-(2-(1H-indazol-4-yl)-6-((4-(methylsulfonyl)piperazin-1-yl)methyl)thieno[3,2-d]pyrimidin-4-yl)morpholine by Western blot analysis; format: functional, organism-based; settings: time 576.0 hrs
[8] = system: 888-mel; assay: Upregulation of Bim level in human 888-mel cells incubated for 24 hrs by immunoblotting analysis; format: functional, cell-based
[9] = system: C32; assay: Antiproliferative activity against human C32 cells assessed reduction in cell viability incubated for 4 days in presence of 4-(2-(1H-indazol-4-yl)-6-((4-(methylsulfonyl)piperazin-1-yl)methyl)thieno[3,2-d]pyrimidin-4-yl)morpholine by celltiter-glo assay; format: functional; settings: time 4 day
How it was run: (§1)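 4-day CellTiter-Glo viability read-out on melanoma lines, cells exposed to increasing concentrations of each inhibitor alone and in combination.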

[10] = target: Serine/threonine-protein kinase Sgk1 (Homo sapiens, UniProt O00141); assay: Inhibition of SGK (unknown origin)
[11] = target: Serine/threonine-protein kinase Nek7 (Homo sapiens, UniProt Q8TDX7); assay: Inhibition of NEK7 (unknown origin)
[12] = system: NCI-H2122; assay: Antitumor activity against human NCI-H2122 cells xenografted in mouse assessed as tumor growth inhibition at 20 mg/kg, po administered once a day for 21 days; format: functional; settings: NCI-H2122, 504 h, time 21 day, read-out: TGI
How it was run: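 Mice bearing NCI-H2122 xenografts were given MEK inhibitor, PI3K inhibitor, or both, orally once daily for 21 consecutive days at the doses labeled. Caliper tumor volumes were calculated as (L×W×W)/2. %TGI was derived from the AUC of the fitted growth curve per day relative to vehicle.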

[13] = system: A2058; assay: Antitumor activity against human A2058 cells harboring BRAF V600E/PTEN deletion mutant xenografted in mouse assessed as suppression of S6 phosphorylation at 15 mg/kg, po administered every third day for 21 days and measured after 72 hrs post dose by Western blot analysis; format: functional, organism-based; settings: time 576.0 hrs
[14] = system: SK-OV-3; assay: Antitumor activity against human SK-OV-3 cells harboring FBXW7 R505L and CDKN2A mutant xenografted in mouse assessed as tumor growth inhibition at 2.5 mg/kg, po; format: functional; settings: read-out: TGI
How it was run: (§2)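 Human tumor xenografts in mice were dosed orally at the indicated mg/kg. Tumor volume was measured with calipers as (L×W×W)/2. %TGI = 100 × [1 − (AUC treatment/d)/(AUC vehicle/d)], using the area under the fitted tumor-growth curve per day for each dose group relative to vehicle.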

[15] = target: Dual specificity protein kinase CLK3 (Homo sapiens, UniProt P49761); assay: Inhibition of CLK3 (unknown origin)
[16] = system: G-361; assay: Antiproliferative activity against human G361 cells assessed reduction in cell viability incubated for 4 days in presence of 4-(2-(1H-indazol-4-yl)-6-((4-(methylsulfonyl)piperazin-1-yl)methyl)thieno[3,2-d]pyrimidin-4-yl)morpholine by celltiter-glo assay; format: functional; settings: time 4 day; how it was run: as §1
[17] = system: 888-mel; assay: Inhibition of ERK phosphorylation in human 888-mel cells incubated for 24 hrs in presence of 4-(2-(1H-indazol-4-yl)-6-((4-(methylsulfonyl)piperazin-1-yl)methyl)thieno[3,2-d]pyrimidin-4-yl)morpholine by immunoblotting analysis; format: cell-based
[18] = Antitumor activity against human A375.X1 cells xenografted in mouse assessed as tumor growth inhibition at 20 mg/kg, po administered every third day for 21 days in presence of 4-(2-(1H-indazol-4-yl)-6-((4-(methylsulfonyl)piperazin-1-yl)methyl)thieno[3,2-d]pyrimidin-4-yl)morpholine; format: functional; settings: A375.X1, 504 h, time 21 day, read-out: TGI
How it was run: (§3)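 Human tumor xenografts in mice. Drugs given orally, as single agents or combined with the PI3K inhibitor. Schedules were daily (QD) or every third day (Q3D) over 21 days. Tumor volume was measured by caliper as (L×W×W)/2. %TGI = 100×[1 − AUC(treatment/d)/AUC(vehicle/d)] from fitted growth curves, with group means. Tumor lysates were immunoblotted for pS6.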

[19] = system: NCI-H520; assay: Antitumor activity against human NCI-H520 cells harboring TP53 W146 and CDKN2A G G45 mutant xenografted in mouse assessed as tumor growth inhibition at 5 mg/kg, po; format: functional; settings: read-out: TGI; how it was run: as §2
[20] = system: A2058; assay: Inhibition of PI3K/MEK signaling pathway in human A2058 cells assessed as decrease in AKT phosphorylation by incubated for 24 hrs by Western blot analysis; format: cell-based
[21] = system: A2058; assay: Antitumor activity against human A2058 cells xenografted in mouse assessed as tumor growth inhibition at 20 mg/kg, po administered every third day for 21 days; format: functional; settings: A2058, 504 h, time 21 day, read-out: TGI; how it was run: as §3
[22] = system: A2058; assay: Antitumor activity against human A2058 cells xenografted in mouse assessed as tumor growth inhibition at 15 mg/kg, po administered every third day for 21 days in presence of 4-(2-(1H-indazol-4-yl)-6-((4-(methylsulfonyl)piperazin-1-yl)methyl)thieno[3,2-d]pyrimidin-4-yl)morpholine; format: functional; settings: A2058, 504 h, time 21 day, read-out: TGI; how it was run: as §3
[23] = system: A2058; assay: Antitumor activity against human A2058 cells harboring BRAF V600E/PTEN deletion mutant xenografted in mouse assessed as suppression of ERK phosphorylation at 15 mg/kg, po administered every third day for 21 days and measured after 8 hrs post dose by western blot analysis; format: functional, organism-based; settings: time 512.0 hrs

Sequence of Calcium/calmodulin-dependent protein kinase type 1 (Q14012 whole entry): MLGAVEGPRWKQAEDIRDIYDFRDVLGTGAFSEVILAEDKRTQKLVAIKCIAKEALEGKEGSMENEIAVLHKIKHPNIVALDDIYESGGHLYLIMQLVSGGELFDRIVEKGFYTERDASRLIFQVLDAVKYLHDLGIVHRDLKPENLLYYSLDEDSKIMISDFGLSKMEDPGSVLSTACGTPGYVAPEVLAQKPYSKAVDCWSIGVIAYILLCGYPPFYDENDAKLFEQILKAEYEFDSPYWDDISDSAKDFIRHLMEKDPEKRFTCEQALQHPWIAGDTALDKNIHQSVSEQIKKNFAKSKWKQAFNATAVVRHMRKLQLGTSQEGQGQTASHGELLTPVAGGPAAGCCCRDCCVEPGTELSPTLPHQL
Sequence of Dual specificity protein kinase CLK3 (P49761 whole entry): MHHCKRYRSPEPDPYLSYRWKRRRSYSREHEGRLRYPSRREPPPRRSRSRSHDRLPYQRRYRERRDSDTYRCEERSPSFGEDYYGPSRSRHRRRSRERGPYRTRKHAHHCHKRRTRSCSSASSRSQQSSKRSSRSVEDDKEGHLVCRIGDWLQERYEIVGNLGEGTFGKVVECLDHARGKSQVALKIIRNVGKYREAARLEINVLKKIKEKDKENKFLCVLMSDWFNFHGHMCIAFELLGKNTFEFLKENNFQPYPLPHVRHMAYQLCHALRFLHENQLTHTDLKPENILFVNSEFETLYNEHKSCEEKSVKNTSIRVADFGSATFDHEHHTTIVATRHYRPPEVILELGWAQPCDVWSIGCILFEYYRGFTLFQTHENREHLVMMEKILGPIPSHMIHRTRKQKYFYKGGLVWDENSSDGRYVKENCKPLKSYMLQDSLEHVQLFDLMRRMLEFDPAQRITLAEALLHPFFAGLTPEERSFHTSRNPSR
Sequence of Tyrosine-protein kinase Fes/Fps (P07332 whole entry): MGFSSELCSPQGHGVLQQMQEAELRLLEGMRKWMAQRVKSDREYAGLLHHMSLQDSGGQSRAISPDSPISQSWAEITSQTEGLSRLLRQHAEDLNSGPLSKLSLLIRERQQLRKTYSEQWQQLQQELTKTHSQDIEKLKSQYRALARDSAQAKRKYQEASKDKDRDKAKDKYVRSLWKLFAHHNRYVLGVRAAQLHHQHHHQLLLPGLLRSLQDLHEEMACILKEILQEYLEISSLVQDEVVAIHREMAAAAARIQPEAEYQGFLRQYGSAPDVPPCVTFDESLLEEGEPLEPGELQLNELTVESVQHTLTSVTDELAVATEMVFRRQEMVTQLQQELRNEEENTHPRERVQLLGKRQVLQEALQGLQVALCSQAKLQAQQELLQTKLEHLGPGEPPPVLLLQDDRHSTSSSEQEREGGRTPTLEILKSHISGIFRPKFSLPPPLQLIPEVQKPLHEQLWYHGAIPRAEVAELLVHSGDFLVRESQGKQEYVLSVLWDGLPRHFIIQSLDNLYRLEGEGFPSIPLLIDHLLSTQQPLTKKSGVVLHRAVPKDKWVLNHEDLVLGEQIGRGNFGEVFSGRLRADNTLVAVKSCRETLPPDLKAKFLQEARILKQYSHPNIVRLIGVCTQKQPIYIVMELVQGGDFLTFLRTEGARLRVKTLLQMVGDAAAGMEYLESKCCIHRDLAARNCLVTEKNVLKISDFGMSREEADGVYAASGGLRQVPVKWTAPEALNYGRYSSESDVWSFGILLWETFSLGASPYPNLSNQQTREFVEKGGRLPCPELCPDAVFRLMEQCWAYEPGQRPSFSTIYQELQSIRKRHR
Sequence of Serine/threonine-protein kinase Nek7 (Q8TDX7 whole entry): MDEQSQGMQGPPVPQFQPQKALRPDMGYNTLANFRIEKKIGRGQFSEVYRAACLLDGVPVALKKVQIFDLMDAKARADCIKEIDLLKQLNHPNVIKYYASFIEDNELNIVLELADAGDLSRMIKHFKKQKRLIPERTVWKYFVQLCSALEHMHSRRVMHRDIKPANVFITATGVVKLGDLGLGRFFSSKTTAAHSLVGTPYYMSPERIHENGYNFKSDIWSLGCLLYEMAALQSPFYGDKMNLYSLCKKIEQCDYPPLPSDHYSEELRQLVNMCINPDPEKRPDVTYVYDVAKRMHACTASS
Sequence of Serine/threonine-protein kinase Sgk1 (O00141 whole entry): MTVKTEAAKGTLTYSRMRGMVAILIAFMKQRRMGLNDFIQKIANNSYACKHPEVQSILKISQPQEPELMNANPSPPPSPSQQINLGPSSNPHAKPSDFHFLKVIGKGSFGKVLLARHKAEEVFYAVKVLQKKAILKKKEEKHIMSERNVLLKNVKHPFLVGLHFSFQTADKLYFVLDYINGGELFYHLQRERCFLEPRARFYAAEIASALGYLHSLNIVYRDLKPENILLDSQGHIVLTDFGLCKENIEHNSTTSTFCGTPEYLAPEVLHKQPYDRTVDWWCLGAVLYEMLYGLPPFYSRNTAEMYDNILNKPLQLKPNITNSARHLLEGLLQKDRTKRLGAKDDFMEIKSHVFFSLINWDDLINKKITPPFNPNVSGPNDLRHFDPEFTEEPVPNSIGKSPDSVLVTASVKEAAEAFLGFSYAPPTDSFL

With `O=C(c1ccc(F)c(F)c1Nc1ccc(I)cc1F)N1CC(O)([C@@H]2CCCCN2)C1` [COBIMETINIB] the inhibition in vivo at 15 mg/kg [1] was 156%, the Activity [2] was “Active” and the inhibition in vivo at 10 mg/kg [3] was 108%. The IC50 [4] was > 10 µM, the IC50 [5] was > 10 µM and the IC50 [6] was > 10 µM. For the same molecule, the Activity [7] was “Active”, the Activity [8] was “Active” and the Activity [9] was 60%. For the same molecule, the IC50 [10] was > 10 µM, the IC50 [11] was > 10 µM and the inhibition in vivo at 20 mg/kg [12] was 61%. For the same molecule, the Activity [13] was “Active”, the inhibition in vivo at 2.5 mg/kg [14] was 36% and the IC50 [15] was > 10 µM. The Activity [16] was 60%, the inhibition [17] was “Active” and the inhibition in vivo at 20 mg/kg [18] was 118%. For the same molecule, the inhibition in vivo at 5 mg/kg [19] was 26%, the inhibition [20] was “Active” and the inhibition in vivo at 20 mg/kg [21] was 34%. For the same molecule, the inhibition in vivo at 15 mg/kg [22] was 83% and the Activity [23] was “Active”.
